# Assay outcomes as filed in PubChem.
# Hits are enriched below; roughly 3.5% of the tested compounds scored in any of these assays.
# PGC1a acetyl inh – modulators of PGC1a acetylation. hit rate 0.17% among 350,000. U2OS PGC1a acetylation, AlphaScreen anti-acetyl-lysine; with virally co-expressed GCN5 acetyltransferase. inhibition, % at 15.6 µM. AID 651687;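 active = every replicate shows inhibition of at least 40%; inconclusive = mean inhibition at least 40% but some replicate below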;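 also: 0% = neutral control wells and 100% = positive control wells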
# DENV2 CPE – protects cells from dengue virus 2 cytopathic effect | DENV2-infected cells, cytopathic effect rescue, plate reader | CPE inhibition, % at 9.99 µM | hit rate 1.7% among 350,000; in the data active = CPE inhibition above about 20%, passing the limit was not always enough; inconclusive = no clear call, values can overlap the other calls; tested in BHK-21 cells;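 also: 0% = median of neutral control wells and 100% = median of positive control wells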
# FN deposition inh – fibronectin deposition inhibition | inhibition, % at 12.6 µM | AH1F fibroblasts, Alexa488-fibronectin deposition fluorescence, overnight | hit rate 0.086% among 350,000;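 active = mean inhibition across replicates of 30% or more, regardless of how many single replicates reach that level; inconclusive = mean under 30% yet at least half of replicates reach 30%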;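 also: positive control wells lacked labelled fibronectin entirely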
#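 Assay system: AH1F fibroblasts assembling fluorescent fibronectin matrix; Amount: 10000 AH1F cells per well; Buffer or medium: DMEM, 2% serum; Probe or stimulus: Alexa488-fibronectin, 24 nM final in well; Doses: single compound dose, delivered by pin transfer; Incubation: 1 h adhesion, overnight exposure; Measured by: fluorescence 485/525 nm; Read-out: fibronectin deposition inhibition.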
# HIV Env fusion – blocks HIV Env-driven cell-cell fusion; HeLa-JRFL Env/CEM21 cell fusion, luciferase; inhibition, % at 12.3 µM; hit rate 1.1% among 360,000; AID 651610;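 active = mean replicate inhibition score of at least 50 and every replicate individually at or above 50; inconclusive = only one of the two criteria met; inactive = mean below 50 and not all replicates reaching 50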;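 also: 0% = plate neutral controls and 100% = maraviroc near 300 nM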
# Ecoli rRNA inh – selective bacterial rRNA inhibition in E. coli | E. coli WT GFP vs humanized-ribosome RFP mutants, fluorescence, 24 h; hits give low values; DMSO median 0, no signal -100 | GFP signal change (wild-type ribosome), % (test concentration not listed) | hit rate 1.6% among 350,000;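 active = significant combined selectivity score with lowered wild-type GFP, culture density cut under 30%, mutant RFP and density less affected; inactive = any of these conditions unmet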
# PglD inh – inhibitors of Campylobacter jejuni PglD acetyltransferase | AID 602405 | purified PglD enzyme, DTNB colorimetric CoA detection | inhibition, % at 12.5 µM | hit rate 0.098% among 360,000; in the data active = inhibition above about 16%, passing the limit was not always enough; inconclusive = no clear call, values can overlap the other calls
# * = called active by the depositor; ? = inconclusive; nt = no result shown; [ ] = dose if it differs, or a comment.
SMILES,PGC1a acetyl inh,DENV2 CPE,FN deposition inh,HIV Env fusion,Ecoli rRNA inh,PglD inh
CNC(=O)C[C@@H]1CC[C@@H]2[C@@H](COc3ccc(NC(=O)C4CC4)cc3C(=O)N2C)O1,5,3,-15,11[16.7 µM],0,0
Cc1ccc(S(=O)(=O)Nc2ccccc2C(=O)Nc2nc(-c3ccc(F)cc3)cs2)cc1,6,-16,0,56*,-43,2
CCCNC(=O)[C@@H]1[C@@H](CO)[C@@H]2Cn3c(cccc3=O)[C@@H]2N1C(=O)C1CCCC1,nt,-2,nt,nt,1,1
O=C(C[C@H]1C=C[C@@H](NS(=O)(=O)c2ccc(F)cc2)[C@H](CO)O1)NCc1ccc(Cl)c(Cl)c1,1,8,nt,20[16.7 µM],-6,3
CCOC(=O)C1CCCN(C(=O)C(C)(C)Oc2ccc(Cl)cc2)C1 (stereo not drawn),-4,-8,nt,-1,-30*,nt
N#CC1=C(N)Oc2cc3c(cc2C1c1ccc(Cl)cc1)OCO3 (stereo not drawn),-11,nt,nt,nt,-23*,-2
CO[C@H]1CN(C)C(=O)c2ccc(NC(=O)c3ccccc3)cc2OC[C@H](C)NC[C@H]1C,-3,-4,-13,nt,1,-1
Cc1ccccc1C(=O)Nc1ccc(C(=O)N/N=C/c2ccc(O)c(Br)c2)cc1,nt,5,-13,22,-19*,nt
CCOc1ccc(CCN2C(=S)N([C@@H](Cc3ccc(O)cc3)CN3CCC[C@@H]3CN3C(=S)NC[C@@H]3CC(C)C)C[C@@H]2CC(C)C)cc1,3,22*,nt,-56,19,3
CCOC(=O)N1CCC(NC(=O)C2CCN(c3nc(-c4ccc(OC)cc4)no3)CC2)CC1,-5,nt,8,34*,nt,6
O=C(O)CCCC(=O)NCc1c(Cl)cccc1Sc1ccc(Cl)cc1,2,13,7,-2,nt,-7
CCNC(=O)C[C@H]1CC[C@H]2[C@@H](COc3ccc(NC(=O)Nc4ccccc4OC)cc3C(=O)N2C)O1,2,-7,-16,-3[16.7 µM],-2,1
CC(C)CC#Cc1ccc2c(c1)O[C@@H](CN(C)S(=O)(=O)c1ccc(F)cc1)[C@H](C)CN([C@@H](C)CO)S2(=O)=O,8,1,-2,60*[16.7 µM],2,-3
Cc1cccc(N2CCN(C(=O)CCCSc3nc4ccccc4[nH]3)CC2)c1C,3,nt,nt,74*,nt,0
CN1C(=O)c2cc(NC(=O)c3ccc(F)c(F)c3)ccc2OC[C@H]2O[C@@H](CC(=O)N3CCOCC3)CC[C@@H]21,3,4,-1,19[16.7 µM],nt,4
C[C@H](CO)N1C[C@H](C)[C@H](CN(C)S(=O)(=O)c2ccc(Cl)cc2)Oc2ccc(NC(=O)Nc3ccc4c(c3)OCO4)cc2C1=O,-13,29*,5,111*[16.7 µM],2,3
CC(O)CNCCCOc1ccccc1OCc1ccccc1 (stereo not drawn),nt,-3,2,-18,7,nt
C[C@@H]1CCCCO[C@@H](CN(C)C(=O)Nc2ccc(F)cc2)[C@@H](C)CN([C@@H](C)CO)C(=O)c2cc(NC(=O)C3CCCCC3)ccc2O1,0,-2,nt,-24[16.7 µM],4,-1
Cc1ccccc1S(=O)(=O)N1C[C@H](O)COC[C@H]2O[C@@H](CC(=O)NCc3ccccc3Cl)CC[C@@H]21,-8,3,-2,57*[16.7 µM],4,1
C[C@@H]1CN([C@H](C)CO)C(=O)c2cc(NC(=O)Nc3ccc(C(F)(F)F)cc3)ccc2O[C@@H](C)CCCCO[C@H]1CN(C)Cc1ccc2c(c1)OCO2,-18,-33,-4,?,-10,2
C[C@@H]1CN([C@H](C)CO)S(=O)(=O)c2ccc(-c3ccccc3F)cc2O[C@H]1CN(C)Cc1ccncc1,1,29*,4,11[16.7 µM],-49,1
C[C@@H]1CN([C@@H](C)CO)C(=O)c2cc(N(C)C)ccc2O[C@H]1CN(C)S(=O)(=O)c1ccccc1,31,79*,nt,17[16.7 µM],-6,20
C[C@@H](O)C#Cc1cnc2c(c1)C(=O)N([C@@H](C)CO)C[C@H](C)[C@H](CN(C)C(=O)c1ccc(F)cc1)O2,-1,-6,nt,2[16.7 µM],5,2
O=C(Cc1cccnc1)N1CC(=O)N2[C@H](C1)[C@H](c1ccc(C3=CCCC3)cc1)[C@@H]2CO,23,36*,6,nt,0,nt
CO[C@H]1CN(C)C(=O)c2cc(NC(=O)C3CCOCC3)ccc2OC[C@@H](C)NC[C@@H]1C,-6,-9,-20,3[16.7 µM],0,0
SMILES,PGC1a acetyl inh,DENV2 CPE,FN deposition inh,HIV Env fusion,Ecoli rRNA inh,PglD inh
COc1ccc(NC(=O)CCN(c2ccc(OC)cc2)S(=O)(=O)c2ccc(C)c(C)c2)cc1,nt,-6,-3,7,-27*,-1
C[C@@H]1CN([C@@H](C)CO)C(=O)Cc2cc(NS(=O)(=O)c3ccc(Cl)cc3)ccc2O[C@@H]1CN(C)C(=O)Nc1ccc2c(c1)OCO2,nt,nt,nt,-10[16.7 µM],-4,nt
CO[C@H]1CN(C)C(=O)c2cc(NS(C)(=O)=O)ccc2OC[C@@H](C)NC[C@H]1C,-4,0,-11,nt,1,nt
CCCNC(=O)N1[C@H](CO)[C@H](c2ccc(C#Cc3cccc(F)c3)cc2)[C@@H]1C#N,-7,19,2,nt,-5,nt
CCCC(=O)Nc1ccc2c(c1)OC[C@H](C)N(Cc1ccccc1F)C[C@H](C)[C@@H](OC)CN(C)C2=O,-6,21*,8,nt,-5,-2
O=[N+]([O-])c1ccc(S(=O)Cc2ccccc2)c([N+](=O)[O-])c1 (stereo not drawn),nt,0,37*,-165,15,nt
O=C(Cn1c(C(F)(F)F)nc2ccccc21)c1ccc(Cl)cc1,-2,nt,nt,64*,nt,-3
C[C@@H]1CCCCO[C@H](CN(C)C(=O)Nc2ccc(F)cc2)[C@H](C)CN([C@@H](C)CO)C(=O)c2cc(NC(=O)Nc3ccc(F)cc3)ccc2O1,-4,10,-14,-81[16.7 µM],1,4
CCCNC(=O)C[C@@H]1CC[C@@H]2[C@@H](COc3ccc(NC(=O)CC)cc3C(=O)N2C)O1,-5,?,-3,-23[16.7 µM],2,-1
Cc1ccc(O)c(-c2cc(-c3cccc(Br)c3)n[nH]2)c1,nt,5,37*,-29,-51,-6
C[C@H]1CN([C@@H](C)CO)C(=O)CCCn2nncc2CO[C@H]1CN(C)CC1CCCCC1,2,3,1,17[16.7 µM],0,4
C[C@@H]1CN([C@H](C)CO)C(=O)c2cccc(NC(=O)c3ccc(-c4nccs4)cc3)c2O[C@@H]1CN(C)C,-4,13,5,nt,1,2
